Only some compounds are listed: those with a hit (about 2.6% of all), similar ones and a draw of the others.
PGE2 EP2 inh: blocks the human prostaglandin E2 receptor EP2 | P43116 | inhibition, % at 25 µM | actives 0.52% (n = 260,000) | C6 glioma cells expressing human EP2, cAMP TR-FRET; cells stimulated with saturating PGE2 | AID 1422;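 active = percent inhibition above 40 after rounding to a whole number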;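 also: rat C6 glioma host cells with rolipram phosphodiesterase inhibitor present; the protocol text gives 20 µM as final concentration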
EP2 mod: modulators of human EP2 prostaglandin E2 receptor; EP2-expressing cells, cAMP HTRF FRET, PGE2 co-stimulation; P43116; actives 0.83% (n = 260,000); induction, % at 25 µM;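 active = compounds whose cAMP rise, as percent of the full-agonist control response, exceeds 60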;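 also: rat C6 glioma line stably carrying human EP2 under a CMV promoter; the protocol text gives 20 µM as final concentration; 100% = response of wells given 1 µM PGE2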
MC4R antagonist: antagonists of human melanocortin 4 receptor (MC4R). AID 540295. inhibition, % at 6.5 µM. P32245. MC4R-expressing cells, MTII-stimulated cAMP, LANCE TR-FRET. actives 0.48% (n = 360,000);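 active = inhibition above its plate's cutoff, the mean of tested wells on that plate plus 3 SD, cut at about 29% in these data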;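 also: 0% = Melanotan II alone and 100% = Melanotan II plus saturating MCL0020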
Target sequence (P32245 whole entry, looked up): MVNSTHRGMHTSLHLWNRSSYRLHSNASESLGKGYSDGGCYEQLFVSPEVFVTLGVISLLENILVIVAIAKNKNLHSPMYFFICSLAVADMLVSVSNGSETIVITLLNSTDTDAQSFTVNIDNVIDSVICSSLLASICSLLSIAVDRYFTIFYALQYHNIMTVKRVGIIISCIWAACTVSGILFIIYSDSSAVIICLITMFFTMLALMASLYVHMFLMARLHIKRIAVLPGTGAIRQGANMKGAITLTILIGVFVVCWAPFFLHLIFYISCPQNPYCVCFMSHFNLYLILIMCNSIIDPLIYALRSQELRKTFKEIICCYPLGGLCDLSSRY
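System: U2OS-MC4R stable cell line; Technique: Eu-cAMP/anti-cAMP TR-FRET, emission 671 nm; Repeats: single well per compound; Also added: Melanotan II; Dosing: one concentration, 6.5 µM nominal; Schedule: 30-min compound, 1-h challenge, 1-h detection, room temperature.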
MC4R ag barr: activates human MC4R beta-arrestin recruitment; P32245; U2OS MC4R beta-arrestin complementation, luminescence; percent of melanotan II response, DMSO zero; activation, % at 8.9 µM; actives 0.98% (n = 360,000); AID 540308;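 active = activation above a per-plate cutoff, the mean activation of sample wells on that plate plus 3 SD, cut at about 8% in these data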
Granule exo inh: blocks lytic granule exocytosis. TALL-104 LAMP-1 surface exposure, flow cytometry; cells stimulated with thapsigargin and PMA. inhibition, % at 10 µM. actives 0.66% (n = 360,000);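 active = inhibition above about 55%, limit read from the data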
T cell modulator: T cell immune modulators affecting CD8 T cell-vesicle binding. 2C CD8+ T cell-vesicle binding, flow cytometry; stronger effect = lower value. response (vesicle binding), % at 7 µM. actives 0.068% (n = 330,000);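 active = response, share of CD8 T cells binding vesicles, and their 90th percentile fluorescence all below set limits, cut at about 80% in these data, passing the limit was not always enough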;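 also: values below 100% mean blocked vesicle binding to the CD8+ T cells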
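Material: murine 2C transgenic CD8+ T lymphocytes / Also added: QL9-peptide-loaded Drosophila micro-vesicles bearing Ld, ICAM-1 and B7-1 / Schedule: binding step 1.5 h, 37 °C, antibody labelling 20 min, ice / Signal: flow cytometry, PE anti-B7-1 (FL2) versus Alexa647 anti-CD8 (FL8), PFA-fixed / Evaluation: percent CD8+ FL2 mean versus row control / Benchmarks: naked versus QL9-loaded vesicles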
* hit, by the source's call; i = inactive; . = no result given; ! = repeats disagree.

SMILES	PGE2 EP2 inh	EP2 mod	MC4R antagonist	MC4R ag barr	Granule exo inh	T cell modulator
Cc1cc(-n2c(SCC(=O)NCCC3=CCCCC3)nc3n[nH]c(C)c3c2=N)ccc1Cl	.	.	10	15*	2	538
CSCCC(NC(=O)COc1ccccc1)C(=O)N1CCN(c2ccccc2O)CC1 (configuration not stated)	.	.	6	-2	-2	348
NC(N)=NC(N)=Nc1ccccc1	7	0	-6	-1	19	321
CCCN(CCC)C(=O)NC1CC(=O)N(c2ccc(OC)cc2)C1 (configuration not stated)	68*	-8	14	2	-4	157
Cc1nc2cc(NC(=O)/C=C/c3ccc(N(C)C)cc3)ccc2s1	82*	-117	.	.	.	.
CCOCCCn1c(SCC(=O)NCc2ccco2)nc2c(sc3ccccc32)c1=O	4	-4	20	9.4*	-2	215
CCCCCCCCOC(=O)C1=C(C)Nc2nnnn2C1c1cccs1 (configuration not stated)	3	66*	-7	2	6	223
CCc1cc2cc(C(=O)Nc3ccccc3F)sc2s1	9	-18	-2	9.0*	-7	235
C/C(=N/NC(=O)CNC(=O)COc1ccccc1)c1ccco1	6	23	12	3	0	297
CCc1ccc2nc(N(CCCN(C)C)C(=O)c3ccc(S(=O)(=O)N(C)C4CCCCC4)cc3)sc2c1	.	.	11	13*	24	312
CN(c1ccccc1)S(=O)(=O)c1cccc(C(=O)NCCc2ccc(O)c(O)c2)c1	0	-54	11	-3	-4	247
O=C(NCc1ccccc1)c1ccc(Br)o1	9	16	4	0	-6	391
O=S(=O)(c1cccs1)N1CN(Cc2ccco2)c2nc3ccccc3nc21	9	10	-2	0	2	467
Cc1cccc(NS(=O)(=O)c2ccc3c(c2)OCCO3)c1	9	-72	4	0	2	284
COc1ccc(N(CC(=O)N/N=C/c2ccc(OC3CSC3)cc2)S(=O)(=O)c2ccccc2)cc1	8	36	-1	-1	-1	129
CCOC(=O)C1=C(O)c2ccccc2C(=O)/C1=C\c1ccc(C)cc1	11	13	25	2	97*	i
COc1ccc(-c2nc3ccc(Cl)cn3c2NCC2CCCO2)cc1 (configuration not stated)	11	33	.	.	.	.
Cc1cc2cc(CN(CCc3ccccc3)Cc3nnnn3C3CCCCC3)c(=O)[nH]c2cc1C	10	66*	.	.	.	.
O=C(Nc1ccccc1-c1ccccc1)C(c1ccccc1)c1ccccc1	7	52	1	9.4*	11	225
O=C1C=CC(=O)N1CCCCCCN1C(=O)C=CC1=O	135*	-1	.	.	.	416
Cn1cccc1C(=O)NC(=O)COC(=O)c1ccccc1Sc1ccccc1C#N	10	28	20	-1	0	158
Cn1cnnc1Sc1nc2ccccc2nc1NS(=O)(=O)c1ccccc1	10	30	-4	-1	0	494
Cc1cc(C)n(C(C)CNS(=O)(=O)c2ccc(Cl)cc2)n1 (configuration not stated)	.	.	-7	-1	-3	339
O=C1c2ccccc2-c2onc3ccc(Oc4ccccc4)c1c23	17	-51	-24	-1	85*	611
N#C/C(=C\c1cn(Cc2ccc(F)cc2)c2ccccc12)C(=O)NCc1ccco1	11	14	5	9.1*	1	228
CC1CCCN(C(=O)COC(=O)Cc2c[nH]c3ccccc23)C1 (configuration not stated)	.	.	8	-1	0	198

Bioassay records from PubChem.
